Test results reported in ChEMBL document CHEMBL3045565, “Microwave synthesis, characterization and bio-efficacy evaluation of novel chalcone based 6-carbethoxy-2-cyclohexen-1-one and 2H-indazol-3-ol derivatives” (Eur J Med Chem, 2013).
Values after ≈ are worked out from the molar mass of the structure shown.

What was measured:
Assay type in all cases: functional
[1] = system: Staphylococcus aureus; experiment: Antibacterial activity against Staphylococcus aureus MTCC 3160 assessed as growth inhibition at 25 ug/disk after 24 hr by disk diffusion method; settings: MTCC 3160, 24 h, read-out: DIZ
[2] = system: Bacillus pumilus; experiment: Antibacterial activity against Bacillus pumilus MTCC 2466 assessed as growth inhibition at 25 ug/disk after 24 hr by disk diffusion method; settings: MTCC 2466, 24 h, read-out: DIZ
[3] = system: Dickeya chrysanthemi; experiment: Antibacterial activity against Erwinia chrysanthemi ITCC B-40 assessed as as growth inhibition at 25 ug/disk after 24 hr by disk diffusion method; settings: ITCC B-40, 24 h, read-out: DIZ
[4] = system: Pseudomonas aeruginosa; experiment: Antibacterial activity against Pseudomonas aeruginosa MTCC 2581 assessed as growth inhibition at 25 ug/disk after 24 hr by disk diffusion method; settings: MTCC 2581, 24 h, read-out: DIZ
[5] = system: Bacillus thuringiensis; experiment: Antibacterial activity against Bacillus thuringiensis MTCC 6941 assessed as growth inhibition at 25 ug/disk after 24 hr by disk diffusion method; settings: MTCC 6941, 24 h, read-out: DIZ
[6] = system: Xanthomonas oryzae; experiment: Antibacterial activity against Xanthomonas oryzae ITCC B-47 assessed as as growth inhibition at 25 ug/disk after 24 hr by disk diffusion method; settings: ITCC B-47, 24 h, read-out: DIZ
[7] = system: Klebsiella pneumoniae; experiment: Antibacterial activity against Klebsiella pneumoniae MTCC 7028 assessed as growth inhibition at 25 ug/disk after 24 hr by disk diffusion method; settings: MTCC 7028, 24 h, read-out: DIZ
[8] = system: Radical scavenging activity; experiment: Antioxidant activity assessed as DPPH free radical scavenging activity at 60 ug/mL after 20 min by UV-Vis spectrophotometric analysis
Method in brief: (§1)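 DPPH radical scavenging: samples were held at room temperature for 20 min in the dark, and absorbance was read at 517 nm. The control contained DMSO without compound, and methanol was used for baseline correction. Scavenging percentage was calculated from the absorbances.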

[9] = system: Radical scavenging activity; experiment: Antioxidant activity assessed as DPPH free radical scavenging activity at 40 ug/mL after 20 min by UV-Vis spectrophotometric analysis; method in brief: as §1
[10] = system: Bacillus thuringiensis; experiment: Antibacterial activity against Bacillus thuringiensis MTCC 6941 assessed as growth inhibition at 100 ug/disk after 24 hr by disk diffusion method; settings: MTCC 6941, 24 h, read-out: DIZ
Method in brief: (§2)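 Disk diffusion on nutrient agar. Strains kept on NA slants at 37 °C and subcultured in nutrient broth before testing. A log-phase culture was spread on solidified medium, and sterile disks were loaded with compound from DMSO stock. DMSO served as control, with commercial antibiotics for reference. Plates ran 24 h at 37 °C, and inhibition zones (mm) were read in quadruplicate.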

[11] = system: Rhizoctonia solani; experiment: Antifungal activity against Rhizoctonia solani ITCC 5563 by food poisoning method
Method in brief: (§3)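 Poisoned food technique on PDA at several concentrations. A 5 mm mycelial plug from the growing edge of a 2-week-old colony was placed inoculum-side down at the plate centre. Plates incubated at 27 °C until control growth was nearly complete. Colony diameter measured, percent inhibition calculated against control, LC50 derived. Four replicates per treatment.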

[12] = system: Radical scavenging activity; experiment: Antioxidant activity assessed as DPPH free radical scavenging activity at 400 ug/mL after 20 min by UV-Vis spectrophotometric analysis; method in brief: as §1
[13] = system: Radical scavenging activity; experiment: Antioxidant activity assessed as DPPH free radical scavenging activity at 300 ug/mL after 20 min by UV-Vis spectrophotometric analysis; method in brief: as §1
[14] = system: Radical scavenging activity; experiment: Antioxidant activity assessed as DPPH free radical scavenging activity at 20 ug/mL after 20 min by UV-Vis spectrophotometric analysis; method in brief: as §1
[15] = system: Athelia rolfsii; experiment: Antifungal activity against Athelia rolfsii ITCC 6181 by food poisoning method; settings: Agroathelia rolfsii; method in brief: as §3
[16] = system: Radical scavenging activity; experiment: Antioxidant activity assessed as DPPH free radical scavenging activity at 10 ug/mL after 20 min by UV-Vis spectrophotometric analysis; method in brief: as §1
[17] = system: Klebsiella pneumoniae; experiment: Antibacterial activity against Klebsiella pneumoniae MTCC 7028 assessed as growth inhibition after 24 hr by broth dilution method; settings: MTCC 7028, 24 h
Method in brief: (§4)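 Broth dilution, with streptomycin as the standard. MIC was taken as the lowest concentration giving more than 90% bacterial inhibition.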

[18] = system: Radical scavenging activity; experiment: Antioxidant activity assessed as DPPH free radical scavenging activity at 200 ug/mL after 20 min by UV-Vis spectrophotometric analysis; method in brief: as §1
[19] = system: Radical scavenging activity; experiment: Antioxidant activity assessed as DPPH free radical scavenging activity at 100 ug/mL after 20 min by UV-Vis spectrophotometric analysis; method in brief: as §1
[20] = system: Xanthomonas oryzae; experiment: Antibacterial activity against Xanthomonas oryzae ITCC B-47 assessed as as growth inhibition at 100 ug/disk after 24 hr by disk diffusion method; settings: ITCC B-47, 24 h, read-out: DIZ
[21] = system: Bacillus pumilus; experiment: Antibacterial activity against Bacillus pumilus MTCC 2466 assessed as growth inhibition at 100 ug/disk after 24 hr by disk diffusion method; settings: MTCC 2466, 24 h, read-out: DIZ; method in brief: as §2
[22] = system: Radical scavenging activity; experiment: Antioxidant activity assessed as DPPH free radical scavenging activity after 20 min by UV-Vis spectrophotometric analysis; set-up: concentration or dose not given beside the values; method in brief: as §1
[23] = system: Dickeya chrysanthemi; experiment: Antibacterial activity against Erwinia chrysanthemi ITCC B-40 assessed as as growth inhibition at 100 ug/disk after 24 hr by disk diffusion method; settings: ITCC B-40, 24 h, read-out: DIZ; method in brief: as §2
[24] = system: Pseudomonas aeruginosa; experiment: Antibacterial activity against Pseudomonas aeruginosa MTCC 2581 assessed as growth inhibition at 100 ug/disk after 24 hr by disk diffusion method; settings: MTCC 2581, 24 h, read-out: DIZ; method in brief: as §2
[25] = system: Staphylococcus aureus; experiment: Antibacterial activity against Staphylococcus aureus MTCC 3160 assessed as growth inhibition at 100 ug/disk after 24 hr by disk diffusion method; settings: MTCC 3160, 24 h, read-out: DIZ; method in brief: as §2
[26] = system: Radical scavenging activity; experiment: Antioxidant activity assessed as DPPH free radical scavenging activity at 80 ug/mL after 20 min by UV-Vis spectrophotometric analysis; method in brief: as §1
[27] = system: Radical scavenging activity; experiment: Antioxidant activity assessed as DPPH free radical scavenging activity at 500 ug/mL after 20 min by UV-Vis spectrophotometric analysis; method in brief: as §1
[28] = system: Klebsiella pneumoniae; experiment: Antibacterial activity against Klebsiella pneumoniae MTCC 7028 assessed as growth inhibition at 100 ug/disk after 24 hr by disk diffusion method; settings: MTCC 7028, 24 h, read-out: DIZ; method in brief: as §2
[29] = system: Dickeya chrysanthemi; experiment: Antibacterial activity against Erwinia chrysanthemi ITCC B-40 assessed as as growth inhibition after 24 hr by broth dilution method; settings: ITCC B-40, 24 h; method in brief: as §4

| SMILES | Activity [8] [%] | Activity [9] [%] | zone of inhibition at 100 µg/disc [10] [mm] | LC50 [11] [µg/mL] | Activity [12] [%] | Activity [13] [%] | Activity [14] [%] | LC50 [15] [µg/mL] | Activity [16] [%] | Activity [18] [%] | Activity [19] [%] | zone of inhibition at 100 µg/disc [20] [mm] | zone of inhibition at 100 µg/disc [21] [mm] | Activity [22] [%] | IC50 [22] [µg/mL] | zone of inhibition at 100 µg/disc [23] [mm] | zone of inhibition at 100 µg/disc [24] [mm] | zone of inhibition at 100 µg/disc [25] [mm] | Activity [26] [%] | zone of inhibition at 100 µg/disc [28] [mm] | also measured |
| --- | --- | --- | --- | --- | --- | --- | --- | --- | --- | --- | --- | --- | --- | --- | --- | --- | --- | --- | --- | --- | --- |
| CC1(C)S[C@@H]2[C@H](NC(=O)[C@H](N)c3ccccc3)C(=O)N2[C@H]1C(=O)O [AMPICILLIN] | – | – | – | – | – | – | – | – | – | – | – | – | – | – | – | – | – | – | – | – | zone of inhibition at 25 µg/disc [1]: 10 mm; zone of inhibition at 25 µg/disc [2]: 20 mm; zone of inhibition at 25 µg/disc [3]: 20 mm; zone of inhibition at 25 µg/disc [4]: 10 mm; zone of inhibition at 25 µg/disc [5]: 0 mm; zone of inhibition at 25 µg/disc [6]: 5 mm; zone of inhibition at 25 µg/disc [7]: 10 mm |
| O=c1[nH][nH]c2c1C(c1ccccc1)CC(c1ccc(F)cc1)=C2 (stereo unspecified) | 86.9 | 70.5 | 0 | 669 (≈ 2180 µM) | 90.8 | 90.7 | 30.4 | 912 (≈ 2980 µM) | 23.5 | 92.2 | 91 | 0 | 0 | 70.5 | 23.71 (≈ 77.4 µM) | 0 | 0 | 0 | 89 | 15 | MIC [17]: 24.7 µg/mL (≈ 80.6 µM); Activity [27]: 90.8% |
| CCOC(=O)C1C(=O)C=C(c2ccc(Cl)cc2)CC1c1ccc(OC)cc1 (stereo unspecified) | – | – | 0 | 58 (≈ 151 µM) | – | – | – | 372 (≈ 967 µM) | – | – | – | 0 | 0 | 4.74 | – | 15 | 0 | 0 | – | 0 | MIC [29]: 73.6 µg/mL (≈ 191 µM) |
| NC[C@H]1O[C@H](O[C@H]2[C@H](O)[C@@H](O[C@H]3O[C@H](CO)[C@@H](O)[C@H](N)[C@H]3O)[C@H](N)C[C@@H]2N)[C@H](O)[C@@H](O)[C@@H]1O [KANAMYCIN] | – | – | – | – | – | – | – | – | – | – | – | – | – | – | – | – | – | – | – | – | zone of inhibition at 25 µg/disc [1]: 10 mm; zone of inhibition at 25 µg/disc [2]: 0 mm; zone of inhibition at 25 µg/disc [3]: 0 mm; zone of inhibition at 25 µg/disc [4]: 0 mm; zone of inhibition at 25 µg/disc [5]: 15 mm; zone of inhibition at 25 µg/disc [6]: 0 mm; zone of inhibition at 25 µg/disc [7]: 15 mm |
| COc1cc(C2CC(c3ccc(C)cc3)=Cc3n[nH]c(O)c32)cc(OC)c1OC (stereo unspecified) | 79.3 | 56.9 | 0 | 738 (≈ 1880 µM) | 90.3 | 90.2 | 26.4 | 1170 (≈ 2990 µM) | 15 | 91.8 | 90.8 | 0 | 0 | 56.9 | 29.7 (≈ 75.7 µM) | 0 | 0 | 0 | 89.9 | 0 | Activity [27]: 90.6% |
| CN[C@@H]1[C@H](O[C@H]2[C@H](O[C@H]3[C@H](O)[C@@H](O)[C@H](N=C(N)N)[C@@H](O)[C@@H]3N=C(N)N)O[C@@H](C)[C@]2(O)C=O)O[C@@H](CO)[C@H](O)[C@H]1O [STREPTOMYCIN] | – | – | – | – | – | – | – | – | – | – | – | – | – | – | – | – | – | – | – | – | zone of inhibition at 25 µg/disc [1]: 20 mm; MIC [29]: 4.6 µg/mL (≈ 7.91 µM); zone of inhibition at 25 µg/disc [2]: 15 mm; MIC [17]: 3.1 µg/mL (≈ 5.33 µM); zone of inhibition at 25 µg/disc [3]: 20 mm; zone of inhibition at 25 µg/disc [4]: 20 mm; zone of inhibition at 25 µg/disc [5]: 20 mm; zone of inhibition at 25 µg/disc [6]: 20 mm; zone of inhibition at 25 µg/disc [7]: 20 mm |
| O=[N+]([O-])c1ccc(C2=Cc3n[nH]c(O)c3C(c3ccc4c(c3)OCO4)C2)cc1 (stereo unspecified) | 38.4 | 19.8 | 0 | 931 (≈ 2470 µM) | 87.3 | 87.9 | 5.8 | 963 (≈ 2550 µM) | 5.3 | 83.4 | 50.7 | 0 | 0 | 19.8 | 95.82 (≈ 254 µM) | 0 | 0 | 0 | 44.5 | 0 | Activity [27]: 87.3% |
| COc1ccc(C2=Cc3n[nH]c(O)c3C(c3ccc(OC)c(OC)c3)C2)cc1 (stereo unspecified) | 85.8 | 65.3 | 0 | 1030 (≈ 2730 µM) | 90.5 | 90.4 | 29.2 | 1240 (≈ 3280 µM) | 17.7 | 92.1 | 91.4 | 0 | 0 | 65.3 | 23.94 (≈ 63.3 µM) | 0 | 0 | 0 | 90 | 0 | Activity [27]: 90.8% |
| O=[N+]([O-])c1cccc(C2CC(c3ccc(F)cc3)=Cc3n[nH]c(O)c32)c1 (stereo unspecified) | 86.4 | 67.9 | 0 | 528 (≈ 1500 µM) | 90.9 | 90.5 | 35.9 | 796 (≈ 2270 µM) | 22.6 | 92.3 | 90.8 | 0 | 0 | 67.9 | 19.81 (≈ 56.4 µM) | 0 | 0 | 0 | 90.1 | 0 | Activity [27]: 91.1% |
| CCOC(=O)C1C(=O)C=C(c2ccccc2)CC1c1ccc(OC)cc1 (stereo unspecified) | – | – | 0 | 116 (≈ 331 µM) | – | – | – | 347 (≈ 990 µM) | – | – | – | 0 | 0 | 2.69 | – | 15 | 0 | 0 | – | 0 | MIC [29]: 5.9 µg/mL (≈ 16.8 µM) |
